High-throughput results: PubChem BioAssay, Broad Institute
Env fusion inh = inhibitors of HIV-1 Env-driven cell-cell fusion, primary screen, HeLa-JRFL effector, CEM21 target cells, luciferase | inhibition, % at 12.3 µM | 1.1% of 360,000 active;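 active means mean replicate inhibition score of at least 50 and every replicate individually at or above 50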;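 further: 0% = plate neutral controls and 100% = maraviroc near 300 nM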
miR122 inh = miR-122 Renilla sensor signal increase in Huh7, primary screen, miR-122 inhibitor project, cell-based, single point, plate reader | activation (reporter increase), % at 12.5 µM | Huh7 miR-122 Renilla luciferase sensor, 48 h; neutral wells = 0, positive control = 100 | AID 602342, 2012 | 0.3% of 340,000 active;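 active means mean replicate activation score at least 90 and every replicate individually at or above 90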;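 further: higher luciferase means less miR-122 activity so hits act as miR-122 inhibitors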
dFosB act-1 = activators of delta FosB homodimer, primary screen, biochemical, fluorescence polarization, TAMRA-CDK5 oligo, single point; Protein FosB (Mus musculus), P13346; purified delta FosB; percent of positive-control signal above neutral wells; activation, % at 25 µM; 0.99% of 340,000 active;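 active means mean activation above about 17%, with every replicate also reaching it, limit read from the data, passing the limit was not always enough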
Rtt109 Vps75 = inhibitors of C. albicans Rtt109/Vps75 HAT, primary screen, biochemical, ThioGlo CoA-SH fluorescence, plate reader; Histone acetyltransferase RTT109 (Candida albicans (strain SC5314 / ATCC MYA-2876)), …; purified Rtt109/Vps75, 4 h; inhibition, % at 34.9 µM; 0.16% of 330,000 active; AID 540336, 2011;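 active means inhibition of at least 50% in every replicate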
Target sequence (Q5AAJ8 whole entry, looked up): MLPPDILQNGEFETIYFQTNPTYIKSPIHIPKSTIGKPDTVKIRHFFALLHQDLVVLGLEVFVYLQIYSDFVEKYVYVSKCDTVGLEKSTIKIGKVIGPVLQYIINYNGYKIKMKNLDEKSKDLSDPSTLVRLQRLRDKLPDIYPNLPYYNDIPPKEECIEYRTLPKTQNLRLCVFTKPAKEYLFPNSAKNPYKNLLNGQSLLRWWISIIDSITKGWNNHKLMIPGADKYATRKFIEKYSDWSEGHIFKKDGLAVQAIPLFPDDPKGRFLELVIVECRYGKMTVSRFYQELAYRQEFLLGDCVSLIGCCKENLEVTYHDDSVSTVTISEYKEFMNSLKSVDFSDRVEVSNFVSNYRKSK
INS-1E GSIS act = GLuc luminescence reporter in INS-1E cells, primary screen for activators of glucose-dependent secretion of insulin; INS-1E GLuc reporter insulin secretion, 2-3 h; activation, % at 16.6 µM; 0.61% of 370,000 active; AID 743287, 2014;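 active means lowest replicate activation of at least 40%, so every replicate reaches that level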;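 further: 0% = median of neutral control wells and 100% = median of IBMX positive control wells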
Cneo AK release = Cryptococcus neoformans cell lysis inducers, primary screen, AK release luminescence, single concentration. 0.2% of 360,000 active. lysis activity, % at 15 µM. C. neoformans lysis, adenylate kinase release luminescence, 4 h; normalised: neutral wells 0, clomiphene wells 100;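 active means mean lysis activity across replicates of at least 80%, whatever share of replicates individually reach that level; inactive means mean lysis activity below 80%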
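Material: C. neoformans cells; Schedule: 4 h static compound exposure, 37 °C, read 1 h post-reagent; Measured by: adenylate kinase release luminescence; Read-out: signal increase indicating cell lysis; Controls: Clomiphene as positive lysis control.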
dFosB act-2 = activators of mouse delta FosB DNA binding, confirmation, biochemical, fluorescence polarization, TAMRA-CDK5 oligo, cherry-picked samples | shares compounds with dFosB act-1 | purified delta FosB; normalised: neutral wells 0, positive control 100 | activation, % at 24.9 µM | 2,400 tested, under 10 active | AID 588690, 2011;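 active means highest replicate activation at or above 34% and every replicate reaching that threshold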;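 further: higher polarization means more probe DNA bound by delta FosB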
The depositor's hits bear a star; [ ] = dose if it differs, or a comment. Sampled rows, rich in hits. Any-hit rate of the full collection: about 2.4%.

For CCC(=O)N(C)C[C@@H]1Oc2ncc(C3=CCCC3)cc2C(=O)N([C@@H](C)CO)C[C@H]1C the results were Env fusion inh -5.6[16.7 µM], miR122 inh 14.2[16.7 µM], INS-1E GSIS act -1.4 and Cneo AK release -0.4.
O=C(Nc1ccc(Br)cc1)c1cc(-c2ccc3c(c2)OCO3)on1 was read as Env fusion inh -8.0, dFosB act-1 24.8*, Rtt109 Vps75 0.9, INS-1E GSIS act 13.9, Cneo AK release -1.3 and dFosB act-2 -0.2.
C=CCNC(=O)C1CC(=O)N(c2ccc(OCC(=O)Nc3ccc(Cl)c(C(F)(F)F)c3)cc2)C1 (configuration not stated) was read as Env fusion inh 17.6, miR122 inh -7.4, dFosB act-1 27.0*, Rtt109 Vps75 -4.3, Cneo AK release 0.6 and dFosB act-2 -0.4.
Screening COc1ccc(/C(C)=N/NC(=O)c2nnn(-c3nonc3N)c2-c2cccs2)cc1 returned Env fusion inh -1.0, miR122 inh -0.6, dFosB act-1 0.2, Rtt109 Vps75 -5.7, INS-1E GSIS act 3.8 and Cneo AK release 0.3.
`COc1ccc(-c2cc3nc4ccccc4n3c(N)c2C#N)cc1` gave Env fusion inh -280.2, dFosB act-1 19.3*, Rtt109 Vps75 -14.8, INS-1E GSIS act 86.2* and dFosB act-2 5.6.
For C[C@@H]1CN([C@H](C)CO)C(=O)c2ccccc2-c2ccccc2CO[C@H]1CN(C)S(=O)(=O)c1ccc(Cl)cc1 the results were Env fusion inh 11.3[16.7 µM], INS-1E GSIS act -6.1 and Cneo AK release 46.1.
`Cc1ccc(S(=O)(=O)N2CCN(S(=O)(=O)c3c(C)n[nH]c3C)CC2)cc1C` gave dFosB act-1 32.4*, Rtt109 Vps75 -11.2, INS-1E GSIS act 4.1, Cneo AK release -1.4 and dFosB act-2 -0.5.
`CNC(=O)/C(C#N)=C/c1ccc(-c2ccc(Cl)cc2)o1` gave Env fusion inh -12.4, dFosB act-1 50.1*, Rtt109 Vps75 -1.8, INS-1E GSIS act 2.2 and dFosB act-2 4.8.
Cn1c(N=Nc2ccccc2)nc2ccccc21 was read as Env fusion inh -156.3, miR122 inh -0.2, dFosB act-1 5.8 and Rtt109 Vps75 8.8.
Screening CCOc1ccc(/C=N/NC(=O)c2cc3ccccc3cc2OC)cc1 returned Env fusion inh -6.7, dFosB act-1 18.8*, Rtt109 Vps75 -0.5, INS-1E GSIS act 0.6, Cneo AK release 0.2 and dFosB act-2 2.2.
COc1ccc(/C=N\NC(=O)c2ccc(-c3ccccc3)cc2)cc1COC(C)=O was read as Env fusion inh 15.0, miR122 inh -2.1, dFosB act-1 34.5*, Rtt109 Vps75 -4.9, INS-1E GSIS act 19.7, Cneo AK release -0.8 and dFosB act-2 -5.0.
Screening Cc1ccc(NC(=O)Cn2c(=O)n(Cc3ccco3)c(=O)c3ccccc32)c(C)c1 returned Env fusion inh -45.7, miR122 inh 4.3, dFosB act-1 32.2*, Rtt109 Vps75 -3.4, Cneo AK release 0.3 and dFosB act-2 1.8.
CCCNC(=O)[C@H]1[C@H](CO)[C@H]2Cn3c(ccc(-c4ccc(F)cc4)c3=O)[C@H]2N1CC1CC1 was read as miR122 inh -2.2[16.7 µM], INS-1E GSIS act -6.9 and Cneo AK release -5.9.
CC(C)c1cn(CC[C@@H]2CC[C@@H](NC(=O)c3cccc(F)c3)[C@@H](CO)O2)nn1 was read as Env fusion inh -198.5[16.7 µM], miR122 inh -12.8[16.7 µM], INS-1E GSIS act 13.1 and Cneo AK release 40.4.
O=C(Cn1c(C(F)(F)F)nc2ccccc21)c1ccccc1 was read as dFosB act-1 3.0, Rtt109 Vps75 1.1, INS-1E GSIS act -12.3 and Cneo AK release 0.6.
`O=C(NCc1ccccc1)Nc1cc(Cl)ccc1Cl` gave Env fusion inh -30.8, miR122 inh 10.0, dFosB act-1 39.9*, Rtt109 Vps75 22.7, INS-1E GSIS act 11.9, Cneo AK release 1.9 and dFosB act-2 1.8.
Fc1ccc(Nc2nc(Oc3ccc4c(c3)OCO4)nc(N3CCOCC3)n2)c(F)c1 was read as Env fusion inh -61.6, miR122 inh 0.4, dFosB act-1 60.7*, Rtt109 Vps75 -6.2, Cneo AK release 1.1 and dFosB act-2 -2.7.
For COc1ccc(S(=O)(=O)N2CCCCCC2)cc1 the results were Env fusion inh 5.0, miR122 inh 0.5, dFosB act-1 -3.0, Rtt109 Vps75 2.7 and Cneo AK release -0.7.
`CCOC(=O)c1cc(-c2ccccc2)sc1NC(=O)COC(=O)c1cccc(S(N)(=O)=O)c1` gave Env fusion inh -54.3, dFosB act-1 24.2*, Rtt109 Vps75 -14.1, INS-1E GSIS act 9.6 and dFosB act-2 -1.8.
`N#C/C(=C\c1cn(Cc2cccc(F)c2)c2ccccc12)C(=O)NCc1ccco1` gave Env fusion inh 9.6, dFosB act-1 37.2*, Rtt109 Vps75 3.3, INS-1E GSIS act -8.8 and dFosB act-2 4.8.
`CC(=O)C1=C(O)C(=O)N(Cc2ccco2)C1c1ccccc1F` (configuration not stated) gave Env fusion inh 4.0, dFosB act-1 -3.6, Rtt109 Vps75 0.4 and INS-1E GSIS act -10.6.
`NC(N)=NS(=O)(=O)c1ccc(N/C=C/C(=O)c2ccc(Cl)c(Cl)c2)cc1` gave Env fusion inh -8.0, miR122 inh 2.3, dFosB act-1 45.5*, Rtt109 Vps75 -0.4, INS-1E GSIS act -21.8, Cneo AK release 1.6 and dFosB act-2 3.6.
Cc1ccc(NC(=O)CSc2nc3nc(C)c(Br)cc3[nH]2)cc1F was read as Env fusion inh 5.5, miR122 inh -2.6, dFosB act-1 57.2*, Rtt109 Vps75 1.5, INS-1E GSIS act 8.9, Cneo AK release -0.6 and dFosB act-2 -4.3.
Screening CC(C)NC(=O)Nc1ccc2c(c1)CC(=O)N(C)C[C@H](C)[C@H](CN(C)C(=O)NC(C)C)O2 returned INS-1E GSIS act -4.3.
